Reference: ChEMBL document CHEMBL4689842, “EUbOPEN Chemogenomics Library wave 1” (2021)

What was measured:
Type in all cases: toxicity, cell-based
U2OS [1] = experiment: Multiplex assay against U2OS; conditions: human
Procedure, shortened: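 Four dyes were applied at seeding to live cells: Hoechst33342, BioTracker Green Microtubule Cytoskeleton Dye, MitoTracker Red and Annexin V Alexa Fluor 680. Imaging after compound addition used a CQ1 microscope at 37°C and 5% CO2. CellPathfinder machine-learning gating then sorted cells into Hoechst high-intensity objects or normal cells, normal cells into healthy, pyknosed or fragmented nuclei, and pyknosed cells into mitotic or apoptotic, with tubulin, mitochondrial-mass and membrane-permeability phenotypes given as per cents of healthy-nucleus cells.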

U2OS [2] = experiment: Incucyte cell viability with U2OS; conditions: human, 10 µM, compound concentration 10 uM; further: filed as whole numbers so only -1 and 0 and 1 occur
HEK-293T = experiment: Incucyte cell viability with HEK293T; conditions: human, 10 µM, compound concentration 10 uM; further: filed as whole numbers so only -1 and 0 and 1 occur
[3] = 12 h, 1 µM, compound concentration 1 uM, replicate 1
[4] = 12 h, 1 µM, compound concentration 1 uM, replicate 2
[5] = 12 h, 10 µM, compound concentration 10 uM, replicate 1
[6] = 12 h, 10 µM, compound concentration 10 uM, replicate 2
[7] = 24 h, 1 µM, compound concentration 1 uM, replicate 1
[8] = 24 h, 1 µM, compound concentration 1 uM, replicate 2
[9] = 24 h, 10 µM, compound concentration 10 uM, replicate 1
[10] = 24 h, 10 µM, compound concentration 10 uM, replicate 2
[11] = 48 h, 1 µM, compound concentration 1 uM, replicate 1
[12] = 48 h, 1 µM, compound concentration 1 uM, replicate 2
[13] = 48 h, 10 µM, compound concentration 10 uM, replicate 1
[14] = 48 h, 10 µM, compound concentration 10 uM, replicate 2
[15] = 6 h, replicate number 1, timepoint 6 hours
[16] = 12 h, replicate number 1, timepoint 12 hours
[17] = 18 h, replicate number 1, timepoint 18 hours
[18] = 24 h, replicate number 1, timepoint 24 hours

## CC(=O)c1cc(-c2cc(C(=O)NC3CC3)ccc2C)c2ncccn12
U2OS [1]; [3]
  Population Apoptotic (%): 42%
  Population Fragmented Nuclei (%): 6%
  Population Healthy Nuclei (%): 84%
  Population Hoechst High Intensity Objects (%): 5%
  Population Membrane Permeable-Phenotype (%): 9%
  Population Mitochondria Different-Phenotype (%): 8%
  Population Mitotic Cells (%): 57%
  Population Normal (%): 94%
  Population Pyknosed Nuclei (%): 8%
  Population Tubulin-Different-Phenotype (%): 14%
  Total Cell Count: 108
U2OS [1]; [4]
  Population Apoptotic (%): 66%
  Population Fragmented Nuclei (%): 8%
  Population Healthy Nuclei (%): 85%
  Population Hoechst High Intensity Objects (%): 7%
  Population Membrane Permeable-Phenotype (%): 2%
  Population Mitochondria Different-Phenotype (%): 7%
  Population Mitotic Cells (%): 33%
  Population Normal (%): 92%
  Population Pyknosed Nuclei (%): 6%
  Population Tubulin-Different-Phenotype (%): 19%
  Total Cell Count: 73
U2OS [1]; [5]
  Population Apoptotic (%): 43%
  Population Fragmented Nuclei (%): 7%
  Population Healthy Nuclei (%): 79%
  Population Hoechst High Intensity Objects (%): 6%
  Population Membrane Permeable-Phenotype (%): 6%
  Population Mitochondria Different-Phenotype (%): 9%
  Population Mitotic Cells (%): 56%
  Population Normal (%): 93%
  Population Pyknosed Nuclei (%): 12%
  Population Tubulin-Different-Phenotype (%): 16%
  Total Cell Count: 169
U2OS [1]; [6]
  Population Apoptotic (%): 60%
  Population Fragmented Nuclei (%): 11%
  Population Healthy Nuclei (%): 84%
  Population Hoechst High Intensity Objects (%): 4%
  Population Membrane Permeable-Phenotype (%): 3%
  Population Mitochondria Different-Phenotype (%): 8%
  Population Mitotic Cells (%): 40%
  Population Normal (%): 95%
  Population Pyknosed Nuclei (%): 5%
  Population Tubulin-Different-Phenotype (%): 17%
  Total Cell Count: 52
U2OS [1]; [7]
  Population Apoptotic (%): 43%
  Population Fragmented Nuclei (%): 4%
  Population Healthy Nuclei (%): 89%
  Population Hoechst High Intensity Objects (%): 4%
  Population Membrane Permeable-Phenotype (%): 6%
  Population Mitochondria Different-Phenotype (%): 5%
  Population Mitotic Cells (%): 56%
  Population Normal (%): 96%
  Population Pyknosed Nuclei (%): 6%
  Population Tubulin-Different-Phenotype (%): 17%
  Total Cell Count: 111
U2OS [1]; [8]
  Population Apoptotic (%): 0%
  Population Fragmented Nuclei (%): 3%
  Population Healthy Nuclei (%): 91%
  Population Membrane Permeable-Phenotype (%): 3%
  Population Mitochondria Different-Phenotype (%): 9%
  Population Mitotic Cells (%): 100%
  Population Normal (%): 95%
  Population Pyknosed Nuclei (%): 5%
  Population Tubulin-Different-Phenotype (%): 12%
  Total Cell Count: 70
U2OS [1]; [9]
  Population Apoptotic (%): 25%
  Population Fragmented Nuclei (%): 15%
  Population Healthy Nuclei (%): 66%
  Population Hoechst High Intensity Objects (%): 2%
  Population Membrane Permeable-Phenotype (%): 10%
  Population Mitochondria Different-Phenotype (%): 5%
  Population Mitotic Cells (%): 75%
  Population Normal (%): 97%
  Population Pyknosed Nuclei (%): 18%
  Population Tubulin-Different-Phenotype (%): 17%
  Total Cell Count: 250
U2OS [1]; [10]
  Population Apoptotic (%): 48%
  Population Fragmented Nuclei (%): 11%
  Population Healthy Nuclei (%): 63%
  Population Membrane Permeable-Phenotype (%): 8%
  Population Mitochondria Different-Phenotype (%): 12%
  Population Mitotic Cells (%): 51%
  Population Pyknosed Nuclei (%): 24%
  Population Tubulin-Different-Phenotype (%): 18%
  Total Cell Count: 62
U2OS [1]; [11]
  Population Apoptotic (%): 47%
  Population Fragmented Nuclei (%): 3%
  Population Healthy Nuclei (%): 91%
  Population Hoechst High Intensity Objects (%): 2%
  Population Membrane Permeable-Phenotype (%): 3%
  Population Mitochondria Different-Phenotype (%): 9%
  Population Mitotic Cells (%): 52%
  Population Normal (%): 97%
  Population Pyknosed Nuclei (%): 5%
  Population Tubulin-Different-Phenotype (%): 21%
  Total Cell Count: 106
U2OS [1]; [12]
  Population Apoptotic (%): 16%
  Population Fragmented Nuclei (%): 2%
  Population Hoechst High Intensity Objects (%): 3%
  Population Membrane Permeable-Phenotype (%): 2%
  Population Mitochondria Different-Phenotype (%): 20%
  Population Mitotic Cells (%): 83%
  Population Normal (%): 96%
  Population Pyknosed Nuclei (%): 6%
  Population Tubulin-Different-Phenotype (%): 23%
  Total Cell Count: 67
U2OS [1]; [13]
  Population Apoptotic (%): 70%
  Population Fragmented Nuclei (%): 16%
  Population Healthy Nuclei (%): 60%
  Population Hoechst High Intensity Objects (%): 7%
  Population Membrane Permeable-Phenotype (%): 10%
  Population Mitochondria Different-Phenotype (%): 6%
  Population Mitotic Cells (%): 30%
  Population Normal (%): 92%
  Population Pyknosed Nuclei (%): 22%
  Population Tubulin-Different-Phenotype (%): 16%
  Total Cell Count: 381
U2OS [1]; [14]
  Population Apoptotic (%): 87%
  Population Fragmented Nuclei (%): 14%
  Population Healthy Nuclei (%): 73%
  Population Hoechst High Intensity Objects (%): 4%
  Population Membrane Permeable-Phenotype (%): 31%
  Population Mitochondria Different-Phenotype (%): 29%
  Population Mitotic Cells (%): 12%
  Population Normal (%): 95%
  Population Pyknosed Nuclei (%): 11%
  Population Tubulin-Different-Phenotype (%): 35%
  Total Cell Count: 93
U2OS [2]; 0 h, replicate number 1, timepoint 0 hours
  Growth Rate: 0
U2OS [2]; [15]
  Growth Rate: 0
U2OS [2]; [16]
  Growth Rate: 0
U2OS [2]; [17]
  Growth Rate: 0
U2OS [2]; [18]
  Growth Rate: 0
HEK-293T; 0 h, replicate number 2, timepoint 0 hours
  Growth Rate: 1
HEK-293T; [15]
  Growth Rate: 0
HEK-293T; [16]
  Growth Rate: 0
HEK-293T; [17]
  Growth Rate: 0
HEK-293T; [18]
  Growth Rate: 0
